ChEMBL document CHEMBL1139923, “Biological evaluation of de-O-sulfonated analogs of salacinol, the role of sulfate anion in the side chain on the alpha-glucosidase inhibitory activity” (Bioorg Med Chem, 2007)
Calls of active or inactive are those of the source. The rule behind the calls is not given here.

Key:
[1] = Inhibition of rat intestinal maltase
Summary of the method: (§1)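 Intestinal α-glucosidase from the in vitro assay with maltose as substrate, 74 mM in the substrate solution. Compound was dissolved in DMSO and diluted in 0.1 M maleate buffer, giving 2.5% DMSO final. Substrate, compound and enzyme solutions were incubated at 37 °C for 30 min, stopped by 2 min in boiling water, and glucose was measured by glucose-oxidase.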

[2] = Inhibition of rat intestinal sucrase
Summary of the method: (§2)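 Sucrose (74 mM in the substrate solution, 0.1 M maleate buffer) was the substrate for intestinal α-glucosidase. Test compound was added from a DMSO stock diluted in buffer (2.5% DMSO final) along with enzyme. The mixture ran 30 min at 37 °C and was halted by boiling for 2 min. Released glucose was quantified by the glucose-oxidase method.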

[3] = organism: Rattus norvegicus; experiment: Inhibition of rat intestinal sucrase at 400 ug/ml; summary of the method: as §2
[4] = organism: Rattus norvegicus; experiment: Inhibition of rat intestinal maltase at 400 ug/ml; summary of the method: as §1
[5] = organism: Rattus norvegicus; experiment: Inhibition of rat intestinal maltase at 1092 uM; summary of the method: as §1

IC50 [1]	IC50 [2]	inhibition [3]	inhibition [4]	Activity [5]	Structure (SMILES)
15.6 µM	3.7 µM				OC[C@@H]1[C@@H](O)[C@H](O)C[S@@+]1C[C@@H](O)[C@@H](O)CO [listing 1 of 2 here]
> 1200 µM	> 1200 µM	21%	18%		O=S(=O)([O-])O[C@@H](CO)[C@H](O)C[S@@+]1C[C@H](O)[C@@H](O)[C@@H]1CO
> 1090 µM	> 1090 µM	48%		inactive	OC[C@H](O)[C@H](O)C[S@@+]1C[C@H](O)[C@@H](O)[C@@H]1CO
9.6 µM	2.5 µM				O=S(=O)([O-])O[C@@H](CO)[C@H](O)C[S@+]1C[C@@H](O)[C@H](O)[C@H]1CO [SALACINOL]
14 µM	3.5 µM				OC[C@@H]1[C@@H](O)[C@H](O)C[S@@+]1C[C@@H](O)[C@@H](O)CO [listing 2 of 2 here]
